# The list is not random: actives were taken first. Their share in the collection is about 3.1%.
# H9c2 TAG inh: triacylglycerol accumulation inhibition; H9c2 cells, Nile Red lipid (TAG) fluorescence; cells loaded with 200 µM oleic acid; 0.66% of 230,000 active; inhibition, % at 12.5 µM; AID 651582;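 active = pattern-corrected inhibition of lipid staining of at least 50% with the nuclear-stain viability signal not falling by more than 50%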;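 also: 0% = DMSO wells and 100% = triacsin C control wells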
# T cruzi repl: T. cruzi replication inhibition. T. cruzi beta-gal in NIH3T3, luminescence, 90 h. inhibition, % (concentration not given with the values). 1.4% of 300,000 active. AID 1885;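 active = mean inhibition across valid replicates above about 55%, limit read from the data; inconclusive = mean below that limit but half or more replicates reach it; inactive = mean below it, under half of replicates reach it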;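 also: signal also drops with host cell toxicity which is not excluded here; 0% = plate median of DMSO wells and 100% = zero luminescence signal; higher percent means less beta-gal luminescence so fewer parasites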
#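 Assay system: NIH/3T3 fibroblasts plus reporter T. cruzi. Amount: NIH/3T3 cells, 5,000 per well. Buffer or medium: DMEM, 2% fetal bovine serum. Doses: compound pinned at 50 nL/well, DMSO. Schedule: ≥90 h infection period, 3 h prior cell attachment. Signal: luminescent β-galactosidase signal after 60 min lysis. Read-out: parasite load inhibition, %.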
# Beta cell apopt: blocks beta cell apoptosis | INS-1E cytokine-induced death, ATP luminescence, 48 h; percent of positive-control rescue, neutral wells zero | protection from apoptosis, % (concentration not given with the values) | 0.8% of 300,000 active | AID 435005;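 active = Every replicate reaches about 75%, or at least half do and their mean reaches it too, limit read from the data; inconclusive = At least half of replicates reach the limit but their mean does not; inactive = Under half of replicates reach the limit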;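 also: 0% = cytokine-treated negative control wells and 100% = positive control rescue; higher means more ATP so stronger rescue from cytokine killing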
# Calb FLC: affects C. albicans growth with fluconazole. C. albicans CaCi-2 + fluconazole, Alamar Blue growth, 48 h. growth inhibition, % (test concentration not listed). 0.57% of 300,000 active;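 active = growth inhibition above about 58% in most replicates, limit read from the data, passing the limit was not always enough; inconclusive = exactly half the replicates above a set limit; inactive = most replicates below a set limit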;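 also: all wells also contain fluconazole at 8 µg/ml as a sub-toxic cotreatment; 0% = median of DMSO wells and 100% = median of geldanamycin control wells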
# CSC inhib: blocks cancer stem cells. cancer stem cell-like cells viability, luminescence. inhibition, % at 7.5 µM. 1.1% of 300,000 active; in the data active = inhibition above about 75%; inconclusive = no clear call, values can overlap the other calls; tested in HMLE shEcad cells
# A1 inh: inhibitors of the anti-apoptotic protein A1, read as caspase activation; MEF A1-2A-BIM cells, Caspase-Glo 3/7 luminescence, 3 h; percent of clofoctol response, vehicle zero; 0.066% of 330,000 active; AID 2462; caspase activation, % (concentration not given with the values);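 active = over half of replicate activation scores above 10%, or exactly half above 10 with the replicate mean above 10; inconclusive = replicate mean below 10 yet half the replicates above 10; inactive = over half of replicates below 10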
# * hit, by the source's call; ? = inconclusive; · = no result given.
SMILES,H9c2 TAG inh,T cruzi repl,Beta cell apopt,Calb FLC,CSC inhib,A1 inh
COc1ccc(NC(=O)COC(=O)c2ccc(OC)c(S(=O)(=O)N3CCCC3)c2)cc1OC,-67,·,-5,·,·,0
COc1ccc(NC(=O)C(=O)N/N=C\c2ccc(CNC(=O)C(=O)Nc3ccc(C)c(C)c3)o2)c(OC)c1,·,-19,·,3,·,24*
O=C(Nc1cccc(F)c1)N1CC=C(c2ccc(Cl)cc2)CC1,1,55*,·,3,20,0
COc1ccc(/C=C2\CN(Cc3ccccc3)C/C(=C\c3ccc(OC)cc3OC)C2=O)c(OC)c1,8,81*,9,-3,13,-1
CN1C(=O)N(C)C2(c3ccccc3)NC(=O)NC12c1ccccc1 (stereo not given),-13,-9,-5,-4,-3,0
Cc1cc(C)cc(Nc2ccc([N+](=O)[O-])nc2[N+](=O)[O-])c1,·,67*,-2,-11,-3,-1
COc1ccc(C)cc1NC(=O)CCC(=O)Nc1ccc2nc(N3CCN(C)CC3)cc(C)c2c1,·,65*,4,-2,·,0
c1ccc(-c2noc(-c3ccc4ccccc4c3)n2)nc1,-11,7,15,?,19,-6
CC1CCCC(C)N1C(=O)COC(=O)c1ccc(Br)o1 (stereo not given),-1,·,-2,·,-31,0
O=C(N/N=C/c1cccc(O)c1)c1ccc2c(c1)OCCO2,·,-7,4,0,14,-12
Cc1cccc(OCC(=O)Nc2ccc(C(=O)NCc3cccnc3)cc2)c1,·,19,113*,-8,47,0
COc1ccc(C(=O)c2ccc3oc(-c4ccc(OC)cc4)c(-c4ccc(O)cc4)c3c2)cc1,4,·,22,·,104*,2
CC(OC(=O)C1CCN(S(=O)(=O)c2ccc3c(c2)OCCO3)CC1)C(=O)NC1(C#N)CCCCC1 (stereo not given),-3,·,·,·,·,·
c1ccc(-c2nc(N3CCN(c4ccccc4)CC3)nc(-n3ccnc3)n2)cc1,·,60*,·,11,37,0
CCN1C(=O)C(CC(=O)Nc2ccc(OC)cc2)N(Cc2cccnc2)C1=S (stereo not given),·,-3,1,12,·,0
Cc1ccc(C(=O)Nc2ncccc2O)o1,8,-3,-4,-3,-17,0
Cc1ccc(NC(=O)/C=C/c2ccc([N+](=O)[O-])s2)cc1,·,31,4,9,10,1
FC(F)(F)c1ccccc1NC(=S)NN=C1CCCCCC1,·,-5,5,95*,29,0
O=C(NCc1ccco1)c1cc2n(n1)C(C(F)(F)F)CC(c1ccc(Cl)c(Cl)c1)N2 (stereo not given),·,55*,0,?,46,0
Nc1ccc2c(c1)C(=O)c1ccccc1C2=O,-6,-9,0,9,8,-2
CC1C(=O)C(C)C(c2ccc3c(c2)OCO3)NC1c1ccc2c(c1)OCO2 (stereo not given),·,-8,3,-18,-7,1
Cc1ccc(S(=O)(=O)n2ccc3c(OCCOCCNCc4ccc(F)cc4)cccc32)cc1,·,55*,30,1,59,?
CNCCCOc1ccc2c(c1)CCC2,-9,6,-8,3,-8,0
CS(=O)(=O)NCCCNc1ccc(C(F)(F)F)cc1[N+](=O)[O-],0,9,1,5,-9,0
Cc1cc(C)nc(N/N=C/c2ccccc2Cl)n1,5,-11,3,-11,2,-6
SMILES,H9c2 TAG inh,T cruzi repl,Beta cell apopt,Calb FLC,CSC inhib,A1 inh
CCN1C[C@@H]2[C@@H]3C(=O)N(Cc4ccccc4)C(=O)[C@@H]3[C@](CC)(C(=O)OC)N2C1=NCc1ccccc1,1,·,·,·,·,·
OCC[C@@H]1C[C@@H](O)[C@H](O)[C@]2(Cc3ccccc3CCO2)O1,-3,-10,-2,19,-4,0
CCCc1nc(NC2CCCCC2)c(C#N)c2c1COC(C)(C)C2,·,18,3,-11,106*,0
O=C(O)CN1C(=O)/C(=C\c2cc(Br)ccc2OCc2ccccc2Cl)SC1=S,·,15,0,-10,97*,1
CC1(C)CC(=O)N(c2ccc(Cl)c(Cl)c2)C(=O)C1,·,1,0,-11,-24,0
CCOc1ncccc1C(=O)OCC(=O)NC(=O)c1ccccc1,-8,·,2,·,·,0
COc1ccc(C(=S)N2CCOCC2)cc1OS(=O)(=O)c1ccc(Br)cc1,-8,8,·,-9,-5,-1
Cc1cc(OCc2cc(C(=O)N3CCC(Oc4cccnc4)CC3)no2)cc(C)c1Cl,-12,28,·,7,77*,-1
COc1ccc(-n2ccc(=O)c(C(=O)O)n2)c(OC)c1,·,-5,-5,2,-13,0
O=C(NC1CCCC1)c1cc(COc2ccc3ncccc3c2)on1,-4,9,104*,34,5,0
COc1ccc(C(=O)NNC(=S)NC(=O)c2ccc(Cl)cc2)cc1,·,12,11,88*,32,0
CNC(=O)c1nnsc1S(=O)c1ccc(Cl)cc1 (stereo not given),·,60*,·,105*,·,·
Cc1ccc(NC(=O)N(Cc2ccco2)Cc2cc3cc(C)cc(C)c3nc2Cl)cc1,·,56*,·,9,·,·
C=C(C)C1CC=C(CN2CCN(Cc3ccccc3)CC2)CC1 (stereo not given),·,57*,-1,-8,3,0
Oc1ccc(CN2CCN(Cc3ccccc3)CC2)c2cccnc12,9,64*,64,60*,7,0
CCCc1ccc(Oc2cc(NN3CCCCC3)c([N+](=O)[O-])cc2[N+](=O)[O-])cc1,34,-3,-4,6,-10,-1
O=C(O)c1ccc(OS(=O)(=O)c2ccc(Cl)s2)c(Cl)c1,13,·,·,·,·,·
Cc1nn(-c2ccccc2)c(C)c1NC(=O)COC(=O)C1CC(=O)N(CCc2ccccc2)C1 (stereo not given),14,-17,-4,-6,-5,0
O=C(Nc1nc2ccccc2s1)c1ccccc1[N+](=O)[O-],·,1,-1,17,-2,-1
CCCCNc1c(-c2ccc(SC(C)CC)c(OC)c2)nc2ccc(C)cn12 (stereo not given),10,29,53,17,123*,-2
CN(CC(=O)N/N=C/c1ccc(F)cc1)S(=O)(=O)c1ccccc1,8,·,·,·,·,·
CC(=O)Nc1cccc(-c2csc(Nc3ccc(C)cn3)n2)c1,·,-10,6,91*,29,-5
Cc1c(C(=O)Nc2cc(S(=O)(=O)N3CCOCC3)ccc2N2CCOCC2)oc2ccccc12,9,75*,13,-12,8,0
COc1cc(N(Cc2ccccc2)Cc2ccccc2)c2ncn(C(C)C)c2c1,3,·,1,·,31,2
CCN(C[C@H]1N[C@@](CC)(C(=O)OC)[C@H]2C(=O)N(C)C(=O)[C@@H]12)S(=O)(=O)c1ccccc1,3,·,·,·,·,·
COc1ccc(-c2c[n+]3c(n2-c2ccc(C)cc2)CCCCC3)cc1,-8,60*,127*,-8,16,-1
